One test deals with D98 (Homo sapiens). Put plainly: Compound was tested for inhibition of human sternal marrow cell (D98) growth at a concentration of 100 uM.
For another test, the species on record is Mus musculus. As to the kind of experiment: Compound was tested for inhibition of mouse connective tissue cell (L) growth at a concentration of 100 uM. Particulars: Mus musculus. The class given is functional. Put shortly:
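D-98 (human sternal marrow) and L (mouse connective tissue) cells were cultured with compound at 100 µM, and growth inhibition was reported as %. Procedure per earlier publication.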

Test [1] relates to EL4. Put plainly: Compound was tested for inhibition of lymphocyte-mediated cytolysis at a concentration of 26 uM in [51Cr]- labeled EL4 leukemia cells. The class given is functional. Particulars: Mus musculus.
Test [2] deals with EL4. Put plainly: Compound was tested for inhibition of lymphocyte-mediated cytolysis at a concentration of 50 uM in [51Cr]- labeled EL4 leukemia cells. Particulars: Mus musculus. In kind it is functional.
For test [3], the species on record is Rattus norvegicus. Put plainly: Dose required to produce an acute inflammatory response of the algal poly saccharide carrageenan into the pleural cavity of rat. The class given is functional.
Test [4] has as its system EL4. As to the kind of experiment: Inhibition of lymphocyte-mediated cytolysis at a concentration of 100 uM in [51Cr]- labelled EL4 leukemia cells. In kind it is functional. Particulars: Mus musculus.
The test system of test [5] is Rattus norvegicus. As to the kind of experiment: Dose required to produce an acute inflammatory response of the algal poly saccharide carrageenan into the pleural cavity of rat; IA is Inactive at 6 mg/kg. The class given is functional, organism-based. Also on record: dose 6 mg/kg.

Activity calls are given as the source filed them. No cut-off for these calls is given here.

For orientation: inhibition means the drop in the measured response relative to a control, in per cent. The low end stands for a response near the control, the high end for a response far below the control. Broadly, the ED50 is the dose that gives a 50% effect, or the effect in half of the subjects.

In the case of `CCCCCCNc1[nH]ccc2ncnc1-2`, the inhibition in the test on D98 (Homo sapiens) turned out to be 53%. The inhibition at 100 µM is 82% in the test listed under Mus musculus and 100% in the test on EL4 [4]. This compound also yielded an inhibition at 26 µM in the test on EL4 [1] of 0%. Besides, the inhibition at 50 µM in the test on EL4 [2] amounted to 45%. Further, in the test listed under Rattus norvegicus [3], the 50% effective dose (ED50) was more than 9 mg/kg.

For the compound `CNc1nccc2c1ncn2C1O[C@H](CO)[C@@H](O)[C@H]1O` (some centres undefined), the inhibition with D98 (Homo sapiens) came to 8%. For the same compound, the inhibition at 100 µM in the test filed under Mus musculus was determined as 21%; in the test on EL4 [4], 11%. In addition, the ED50 result in the test on Rattus norvegicus [5] is “inactive”.

Compound `CCNc1nccc2c1ncn2C1O[C@H](CO)[C@@H](O)[C@H]1O` (some centres undefined) came in with an inhibition in the test with D98 (Homo sapiens) of 4%. For the same compound, the inhibition at 100 µM was 20% in the test listed under Mus musculus and 8% in the test with EL4 [4]. Moreover, the ED50 entry in the test with Rattus norvegicus [5] was “inactive”.
